# Changes are numbered by the printed parent chain. Entries after “also recorded” stand apart in the source; their conditions may differ.
# Columns and labels:
# EntB = details: compared with 2,5‐DHB and 3,5‐DHB; ref Khalil & Pawelek, 2009; cited from earlier work
# [1] = molecular target: T1, EntB R196A isochorismatase (Escherichia coli, UniProt P0ADI4, R196A); assay: EntB‐LDH coupled isochorismatase activity assay, EntB R196A; type: biochemical
# T1 sequence (P0ADI4 1-285 R196A): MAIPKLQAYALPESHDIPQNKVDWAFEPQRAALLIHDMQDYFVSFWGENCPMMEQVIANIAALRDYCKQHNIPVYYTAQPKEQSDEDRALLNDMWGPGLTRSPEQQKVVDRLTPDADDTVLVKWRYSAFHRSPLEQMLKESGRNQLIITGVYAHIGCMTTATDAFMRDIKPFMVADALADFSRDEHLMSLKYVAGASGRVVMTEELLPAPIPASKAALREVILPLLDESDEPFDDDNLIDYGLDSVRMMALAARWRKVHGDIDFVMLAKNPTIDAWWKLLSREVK
# Procedure, shortened: (§1)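 His-tagged EntB (pCA24N, E. coli AG-1, IMAC-purified) at 0.10 μM was preincubated 10 min at RT with 1.50 unit/mL LDH and 350 μM NADH in 50 mM HEPES pH 8.0, 150 mM NaCl, 1 mM TCEP. Substrate was a ~3:2 chorismate:isochorismate mix made with EntC and 5 mM MgCl2 on ice for 20 min, then filtered. It was added at 6.2–73.9 μM, and OD340 loss was followed at 21°C. Test compound was at 0, 100, 250 or 400 μM. Km and Vmax came from Michaelis–Menten fits, and Ki from an Eadie–Hofstee slope replot.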
# [2] = molecular target: T2, EntB‐driven EntC reaction (Escherichia coli, UniProt P0ADI4); assay: Isothermal titration microcalorimetry of the EntC–EntB coupled reaction; type: biochemical; details: 313 nM EntC, 1293 nM EntB, 0, 250, 500 μM DHB, 30°C
# T2 sequence (P0ADI4 1-285): T1 sequence (P0ADI4 1-285 R196A) with A196R
# Procedure, shortened: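 The sample cell held 313 nM EntC with or without EntB (162–2587 nM). Two injections of 79 μM chorismate were given 10 min apart, stirring at 300 RPM. Integrated heats were corrected for buffer injection and chorismate dilution heats.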
# [3] = molecular target: T3, wild‐type EntB isochorismatase (Escherichia coli, UniProt P0ADI4); assay: EntB‐LDH coupled isochorismatase activity assay, wild-type EntB; type: biochemical; details: for Isochorismate apparent K m / V max: 0.1 μM EntB
# T3 sequence (P0ADI4 1-285): T1 sequence (P0ADI4 1-285 R196A) with A196R
# Procedure, shortened: as §1
# [4] = molecular target: T4, apo‐EntB (wild‐type EntB) (Escherichia coli, UniProt P0ADI4); assay: Fluorescence anisotropy binding assay, wild-type EntB
# T4 sequence (P0ADI4 1-285): T1 sequence (P0ADI4 1-285 R196A) with A196R
# Procedure, shortened: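 The test compound was held at 2 μM and purified protein was titrated in. Buffer was 50 mM HEPES pH 8.0, 150 mM NaCl, 1 mM TCEP, with 10 min preincubation at RT. Anisotropy was read at 21°C (ex 315 nm, em 437 nm, 10 nm slits), G-factor corrected, in triplicate. Apparent KD came from a one-site total-binding fit.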
# EntB variant R196A = molecular target: T5, EntB variant R196A (Escherichia coli, UniProt P0ADI4, R196A); assay: Fluorescence anisotropy binding assay, EntB R196A; details: EntB R196A titrated into 2.00 μM 2,3‐DHB; apparent K D not determinable (no saturation)
# T5 sequence (P0ADI4 1-285 R196A): T1 sequence (P0ADI4 1-285 R196A)
compound,measurement,setting,value
"O=C(O)c1cccc(O)c1O [2,3‐DHB, 2,3‐dihydroxybenzoic acid]",quenching of EntB intrinsic fluorescence,EntB,able to specifically quench EntB fluorescence; also recorded: most strongly quenched
same,IC50,[1],692 µM
same,effect on heat evolution (integrated reaction heats),[2],suppression of integrated reaction heats; also recorded: heat evolution decreased in a DHB‐dependent manner
same,IC50,[3],360 µM
same,Isochorismate apparent K m,"[3]; 100 μM 2,3‐DHB",16.24 ± 1.57 µM
same,V max,"[3]; 100 μM 2,3‐DHB",5.25 ± 0.17 µM/min
same,Isochorismate apparent K m,"[3]; 250 μM 2,3‐DHB",22.12 ± 3.25 µM
same,V max,"[3]; 250 μM 2,3‐DHB",4.99 ± 0.52 µM/min
same,Isochorismate apparent K m,"[3]; 400 μM 2,3‐DHB",32.55 ± 0.23 µM
same,V max,"[3]; 400 μM 2,3‐DHB",5.33 ± 0.05 µM/min
same,mode of inhibition,"[3]; Eadie–Hofstee plot, linear fits converge at the ordinate",competitive inhibition
same,Kd,[4],8.95 µM
same,affinity relative to wild‐type EntB,EntB variant R196A,much lower affinity than wild‐type EntB

# Reference: publication PMC12096016 (Protein Science : A Publication of the Protein Society, 2025)
